ChEMBL document CHEMBL4052595, “Application of Residual Dipolar Couplings and Selective Quantitative NOE to Establish the Structures of Tetranortriterpenoids from Xylocarpus rumphii” (J Nat Prod, 2017)
Active and inactive are the calls of the source.

Assays:
Assay type in all cases: functional, cell-based
[1] = system: A549; assay: Growth inhibition of human A549/ATCC cells at 10^-5 M incubated for 48 hrs by sulforhodamine B assay
Procedure, shortened: (§1)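 Run in the NCI59 one-dose cell-line screen, with each compound tested at a single concentration of 1 × 10−5 M.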

[2] = system: UO-31; assay: Growth inhibition of human UO31 cells at 10^-5 M incubated for 48 hrs by sulforhodamine B assay
Procedure, shortened: (§2)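 Tested at a single concentration of 1 × 10−5 M as part of the NCI59 cell-line one-dose screen.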

[3] = system: HL-60(TB); assay: Growth inhibition of human HL-60(TB) cells at 10^-5 M incubated for 48 hrs by sulforhodamine B assay
Procedure, shortened: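 Run in the NCI59 cell-line one-dose screen, with each compound tested at a single concentration of 1 × 10−5 M.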

[4] = system: HOP-62; assay: Growth inhibition of human HOP62 cells at 10^-5 M incubated for 48 hrs by sulforhodamine B assay; procedure, shortened: as §1
[5] = system: HCT-116; assay: Growth inhibition of human HCT116 cells at 10^-5 M incubated for 48 hrs by sulforhodamine B assay; procedure, shortened: as §1
[6] = system: T47D; assay: Growth inhibition of human T47D cells at 10^-5 M incubated for 48 hrs by sulforhodamine B assay; procedure, shortened: as §2
[7] = system: SK-MEL-2; assay: Growth inhibition of human SK-MEL-2 cells at 10^-5 M incubated for 48 hrs by sulforhodamine B assay; procedure, shortened: as §1
[8] = system: IGROV-1; assay: Growth inhibition of human IGROV1 cells at 10^-5 M incubated for 48 hrs by sulforhodamine B assay; procedure, shortened: as §1
[9] = system: NCI-H460; assay: Growth inhibition of human NCI-H460 cells at 10^-5 M incubated for 48 hrs by sulforhodamine B assay; procedure, shortened: as §1
[10] = system: SK-MEL-28; assay: Growth inhibition of human SK-MEL-28 cells at 10^-5 M incubated for 48 hrs by sulforhodamine B assay; procedure, shortened: as §1
[11] = system: M14; assay: Growth inhibition of human M14 cells at 10^-5 M incubated for 48 hrs by sulforhodamine B assay; procedure, shortened: as §1
[12] = system: LOX IMVI; assay: Growth inhibition of human LOXIMVI cells at 10^-5 M incubated for 48 hrs by sulforhodamine B assay; procedure, shortened: as §1
[13] = system: NCI-H522; assay: Growth inhibition of human NCI-H522 cells at 10^-5 M incubated for 48 hrs by sulforhodamine B assay; procedure, shortened: as §1
[14] = system: SF-539; assay: Growth inhibition of human SF539 cells at 10^-5 M incubated for 48 hrs by sulforhodamine B assay; procedure, shortened: as §1
[15] = system: KM12; assay: Growth inhibition of human KM12 cells at 10^-5 M incubated for 48 hrs by sulforhodamine B assay; procedure, shortened: as §1
[16] = system: COLO 205; assay: Growth inhibition of human COLO205 cells at 10^-5 M incubated for 48 hrs by sulforhodamine B assay; procedure, shortened: as §1
[17] = system: OVCAR-8; assay: Growth inhibition of human OVCAR8 cells at 10^-5 M incubated for 48 hrs by sulforhodamine B assay; procedure, shortened: as §1
[18] = system: HCC 2998; assay: Growth inhibition of human HCC2998 cells at 10^-5 M incubated for 48 hrs by sulforhodamine B assay; procedure, shortened: as §1
[19] = system: SR; assay: Growth inhibition of human SR cells at 10^-5 M incubated for 48 hrs by sulforhodamine B assay; procedure, shortened: as §1
[20] = system: U-251; assay: Growth inhibition of human U251 cells at 10^-5 M incubated for 48 hrs by sulforhodamine B assay; procedure, shortened: as §2
[21] = system: DU-145; assay: Growth inhibition of human DU145 cells at 10^-5 M incubated for 48 hrs by sulforhodamine B assay; procedure, shortened: as §1
[22] = system: A498; assay: Growth inhibition of human A498 cells at 10^-5 M incubated for 48 hrs by sulforhodamine B assay; procedure, shortened: as §1
[23] = system: SN12C; assay: Growth inhibition of human SN12C cells at 10^-5 M incubated for 48 hrs by sulforhodamine B assay; procedure, shortened: as §1
[24] = system: MDA-MB-231; assay: Growth inhibition of human MDA-MB-231 cells at 10^-5 M incubated for 48 hrs by sulforhodamine B assay; procedure, shortened: as §1
[25] = system: MDA-MB-435; assay: Growth inhibition of human MDA-MB-435 cells at 10^-5 M incubated for 48 hrs by sulforhodamine B assay; procedure, shortened: as §1
[26] = system: SNB-19; assay: Growth inhibition of human SNB19 cells at 10^-5 M incubated for 48 hrs by sulforhodamine B assay; procedure, shortened: as §1
[27] = system: HT-29; assay: Growth inhibition of human HT-29 cells at 10^-5 M incubated for 48 hrs by sulforhodamine B assay; procedure, shortened: as §1
[28] = system: NCI/ADR-RES; assay: Growth inhibition of human NCI/ADR-RES cells at 10^-5 M incubated for 48 hrs by sulforhodamine B assay; procedure, shortened: as §1
[29] = system: ACHN; assay: Growth inhibition of human ACHN cells at 10^-5 M incubated for 48 hrs by sulforhodamine B assay; procedure, shortened: as §1
[30] = system: EKVX; assay: Growth inhibition of human EKVX cells at 10^-5 M incubated for 48 hrs by sulforhodamine B assay; procedure, shortened: as §1
[31] = system: NCI-H226; assay: Growth inhibition of human NCI-H226 cells at 10^-5 M incubated for 48 hrs by sulforhodamine B assay; procedure, shortened: as §1
[32] = system: NCI-H23; assay: Growth inhibition of human NCI-H23 cells at 10^-5 M incubated for 48 hrs by sulforhodamine B assay; procedure, shortened: as §1
[33] = system: UACC-62; assay: Growth inhibition of human UACC62 cells at 10^-5 M incubated for 48 hrs by sulforhodamine B assay; procedure, shortened: as §2
[34] = system: SK-OV-3; assay: Growth inhibition of human SKOV3 cells at 10^-5 M incubated for 48 hrs by sulforhodamine B assay; procedure, shortened: as §1
[35] = system: Hs-578T; assay: Growth inhibition of human Hs 578T cells at 10^-5 M incubated for 48 hrs by sulforhodamine B assay; procedure, shortened: as §1
[36] = system: MCF7; assay: Growth inhibition of human MCF7 cells at 10^-5 M incubated for 48 hrs by sulforhodamine B assay; procedure, shortened: as §1
[37] = system: MOLT-4; assay: Growth inhibition of human MOLT4 cells at 10^-5 M incubated for 48 hrs by sulforhodamine B assay; procedure, shortened: as §1
[38] = system: BT-549; assay: Growth inhibition of human BT549 cells at 10^-5 M incubated for 48 hrs by sulforhodamine B assay; procedure, shortened: as §1
[39] = system: SF-268; assay: Growth inhibition of human SF268 cells at 10^-5 M incubated for 48 hrs by sulforhodamine B assay; procedure, shortened: as §1
[40] = system: NCI-H322M; assay: Growth inhibition of human NCI-H322M cells at 10^-5 M incubated for 48 hrs by sulforhodamine B assay; procedure, shortened: as §1
[41] = system: HOP-92; assay: Growth inhibition of human HOP92 cells at 10^-5 M incubated for 48 hrs by sulforhodamine B assay; procedure, shortened: as §1
[42] = system: SF-295; assay: Growth inhibition of human SF295 cells at 10^-5 M incubated for 48 hrs by sulforhodamine B assay; procedure, shortened: as §1
[43] = system: CCRF-CEM; assay: Growth inhibition of human CCRF-CEM cells at 10^-5 M incubated for 48 hrs by sulforhodamine B assay; procedure, shortened: as §1
[44] = system: PC-3; assay: Growth inhibition of human PC3 cells at 10^-5 M incubated for 48 hrs by sulforhodamine B assay; procedure, shortened: as §1
[45] = system: OVCAR-5; assay: Growth inhibition of human OVCAR5 cells at 10^-5 M incubated for 48 hrs by sulforhodamine B assay; procedure, shortened: as §1
[46] = system: SK-MEL-5; assay: Growth inhibition of human SK-MEL-5 cells at 10^-5 M incubated for 48 hrs by sulforhodamine B assay; procedure, shortened: as §1
[47] = system: SW-620; assay: Growth inhibition of human SW620 cells at 10^-5 M incubated for 48 hrs by sulforhodamine B assay; procedure, shortened: as §2
[48] = system: CAKI-1; assay: Growth inhibition of human Caki1 cells at 10^-5 M incubated for 48 hrs by sulforhodamine B assay; procedure, shortened: as §1
[49] = system: UACC-257; assay: Growth inhibition of human UACC257 cells at 10^-5 M incubated for 48 hrs by sulforhodamine B assay; procedure, shortened: as §2
[50] = system: HCT-15; assay: Growth inhibition of human HCT15 cells at 10^-5 M incubated for 48 hrs by sulforhodamine B assay; procedure, shortened: as §1
[51] = system: 786-0; assay: Growth inhibition of human 786-0 cells at 10^-5 M incubated for 48 hrs by sulforhodamine B assay; procedure, shortened: as §1
[52] = system: RPMI-8226; assay: Growth inhibition of human RPMI8226 cells at 10^-5 M incubated for 48 hrs by sulforhodamine B assay; procedure, shortened: as §1
[53] = system: OVCAR-3; assay: Growth inhibition of human OVCAR3 cells at 10^-5 M incubated for 48 hrs by sulforhodamine B assay; procedure, shortened: as §1
[54] = system: K562; assay: Growth inhibition of human K562 cells at 10^-5 M incubated for 48 hrs by sulforhodamine B assay; procedure, shortened: as §1
[55] = system: OVCAR-4; assay: Growth inhibition of human OVCAR4 cells at 10^-5 M incubated for 48 hrs by sulforhodamine B assay; procedure, shortened: as §1
[56] = system: TK-10; assay: Growth inhibition of human TK10 cells at 10^-5 M incubated for 48 hrs by sulforhodamine B assay; procedure, shortened: as §2
[57] = system: RXF 393; assay: Growth inhibition of human RXF393 cells at 10^-5 M incubated for 48 hrs by sulforhodamine B assay; procedure, shortened: as §1
[58] = system: SNB-75; assay: Growth inhibition of human SNB75 cells at 10^-5 M incubated for 48 hrs by sulforhodamine B assay; procedure, shortened: as §1

Measured: growth inhibition (GI)

CC[C@H](C)C(=O)O[C@@H]1[C@@H]2[C@@H](OC(=O)C(C)C)[C@@]34O[C@]2(O)[C@@](C)([C@@H](CC(=O)OC)C1(C)C)[C@H]3CC[C@]1(C)C4=CC(=O)O[C@H]1c1ccoc1
inactive: all assays above
